Where a name gives a salt, the structure may show the parent alone.

One assay deals with MDA-MB-468. In words: MTT cytotoxicity assay, MDA-MB-468. In kind it is cell-based, Human. Conditions: MDA-MB-468 breast cancer cell line, serum-free media, 48 h. In a few lines: (§1)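 Cells were seeded at 5×10^3 per well in complete medium. The next day the medium was replaced with serum-free medium containing test compound (0–100 μM) or free doxorubicin (positive control), with untreated cells in serum-free medium as negative control, for 48 h at 37 °C, 5% CO2. MTT (5 mg/mL solution) was then added for 2 h. Formazan was dissolved in 4 mM HCl/0.1% NP40/2-propanol (1:1:1) and read at 570 nm. Viability was taken relative to untreated cells, in triplicate, with the experiment repeated once. IC50 came from a nonlinear fit of normalized data against log concentration.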
Background: Formazan colour is commonly taken as a measure of viable cells.

A further assay has as its system MCF-10A. The assay can be described thus: MTT cytotoxicity assay, MCF-10A. In kind it is cell-based, Human. The settings on record: non-cancerous cell line MCF-10A, serum-free media, 48 h. In a few lines: as §1

The term IC50 denotes the concentration that inhibits the measured activity by half. As to `COc1cccc2c1C(=O)c1c(O)c3c(c(O)c1C2=O)C[C@@](O)(C(=O)CO)C[C@@H]3O[C@H]1C[C@H](N)[C@H](O)[C@H](C)O1` [Dox, Doxorubicin hydrochloride], the IC50 came to 350 nM in the assay with MDA-MB-468 and 240 nM in the assay on MCF-10A.

Values taken from article PMC7965737 (Bioconjugate chemistry, 2019).
